Results as given in ChEMBL document CHEMBL1158375, “Design and synthesis of new N-(fluorenyl-9-methoxycarbonyl) (Fmoc)-dipeptides as anti-inflammatory agents” (Eur J Med Chem, 2009).
pIC50: −log10 of the molar value.

How the values were obtained:
Details in all cases: Neutrophil
[1] = Antiinflammatory activity in fMLP/cytochalasin B-stimulated human neutrophils assessed as inhibition of superoxide anion generation after 5 mins; format: functional, cell-based
Method in brief: (§1)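 Donor neutrophils isolated by dextran sedimentation, Ficoll Hypaque and hypotonic lysis, kept in Ca2+-free HBSS pH 7.4 at 4 °C. Cells given 0.5 mg/mL ferricytochrome c and 1 mM Ca2+, 2 min at 37 °C, drug 5 min, CB 1 μg/mL 3 min, then 100 nM fMLP for 10 min. SOD-inhibitable cytochrome c reduction. IC50 or % inhibition at 10 μg/mL; mean ± S.E.M., n = 3-4.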

[2] = Antiinflammatory activity in fMLP/cytochalasin B-stimulated human neutrophils assessed as inhibition of elastase release at 10 ug/ml after 5 mins; format: functional
Method in brief: (§2)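 Neutrophils from healthy donor blood (dextran sedimentation, Ficoll Hypaque, hypotonic erythrocyte lysis; >98% viable), held in Ca2+-free HBSS pH 7.4 at 4 °C. 5 × 10⁵ cells/mL with 100 μM MeO-Suc-Ala-Ala-Pro-Val-p-nitroanilide, 2 min at 37 °C, drug 5 min, then 100 nM fMLP + 0.5 μg/mL CB. A405 followed continuously; percent of initial rate versus drug-free control. IC50 or % inhibition at 10 μg/mL; mean ± S.E.M., n = 3-4.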

[3] = Antiinflammatory activity in fMLP/cytochalasin B-stimulated human neutrophils assessed as inhibition of elastase release after 5 mins; format: functional, cell-based; method in brief: as §2
[4] = Antiinflammatory activity in fMLP/cytochalasin B-stimulated human neutrophils assessed as inhibition of superoxide anion generation at 10 ug/ml after 5 mins; format: functional; method in brief: as §1

Row | pIC50 [1] | pIC50 [3] | Compound | inhibition at 10 µg/mL [2] [%] | inhibition at 10 µg/mL [4] [%]
1 | 5.48 | – | O=C(N[C@@H](Cc1c[nH]c2ccccc12)C(=O)O)OCC1c2ccccc2-c2ccccc21 | 45.4 | –
2 | 4.85 | 4.85 | O=C(N[C@@H](Cc1ccccc1)C(=O)O)OCC1c2ccccc2-c2ccccc21 | – | –
3 | – | 5.19 | CC(=O)OC[C@@H](Cc1ccccc1)NC(=O)[C@H](Cc1ccc(O)cc1)NC(=O)OCC1c2ccccc2-c2ccccc21 | – | 8
4 | – | – | CC(=O)OC[C@H](Cc1ccccc1)NC(=O)[C@H](Cc1ccccc1)NC(=O)OCC1c2ccccc2-c2ccccc21 | 39.5 | 2.8
5 | – | – | CC(=O)OC[C@H](Cc1ccccc1)NC(=O)[C@H](Cc1ccc(O)cc1)NC(=O)OCC1c2ccccc2-c2ccccc21 | 22.8 | -0.5
6 | – | – | CC(=O)OC[C@H](Cc1ccccc1)NC(=O)[C@@H](NC(=O)OCC1c2ccccc2-c2ccccc21)C(C)C | 27.7 | -6.3
7 | – | 5.77 | CC(=O)OC[C@@H](Cc1ccccc1)NC(=O)[C@H](Cc1c[nH]c2ccccc12)NC(=O)OCC1c2ccccc2-c2ccccc21 | – | 18.6
8 | – | 5.26 | CC(=O)OC[C@H](Cc1ccccc1)NC(=O)[C@H](Cc1c[nH]c2ccccc12)NC(=O)OCC1c2ccccc2-c2ccccc21 | – | 24.5
9 | – | – | CC(=O)OC[C@H](Cc1ccccc1)NC(=O)[C@@H](N)Cc1ccc(O)cc1 | 22.8 | -0.5
10 | – | – | CC(=O)OC[C@H](Cc1ccccc1)NC(=O)[C@H](Cc1ccccc1)NC(=O)OCc1ccccc1 | 27.2 | 39.3
11 | – | – | CC[C@H](C)[C@H](NC(=O)OCC1c2ccccc2-c2ccccc21)C(=O)N[C@@H](COC(C)=O)Cc1ccccc1 | 22.5 | 6
12 | – | – | CC(=O)OC[C@@H](Cc1ccccc1)NC(=O)[C@@H](NC(=O)OCC1c2ccccc2-c2ccccc21)C(C)C | 34.6 | -2.3
13 | – | – | CC(=O)OC[C@@H](Cc1ccccc1)NC(=O)[C@H](Cc1ccccc1)NC(=O)OCc1ccccc1 | 35.4 | 40.9
14 | – | – | CC(=O)OC[C@H](Cc1ccccc1)NC(=O)[C@H](Cc1cn(C(c2ccccc2)(c2ccccc2)c2ccccc2)cn1)NC(=O)OCC1c2ccccc2-c2ccccc21 | 32 | 9.5
15 | – | 6.10 | CC(=O)OC[C@H](Cc1ccccc1)NC(=O)[C@H](Cc1ccc(OC(C)(C)C)cc1)NC(=O)OCC1c2ccccc2-c2ccccc21 | – | 25.9
16 | – | 4.89 | CC(=O)OC[C@@H](Cc1ccccc1)NC(=O)[C@H](Cc1ccccc1)NC(=O)OCC1c2ccccc2-c2ccccc21 | – | 31.3
17 | – | 4.84 | CC(=O)OC[C@@H](Cc1ccccc1)NC(=O)[C@H](Cc1ccc2ccccc2c1)NC(=O)OCC1c2ccccc2-c2ccccc21 | – | 2.1
18 | – | – | CC(=O)OC[C@H](Cc1ccccc1)NC(=O)[C@H](Cc1ccc2ccccc2c1)NC(=O)OCC1c2ccccc2-c2ccccc21 | 37.8 | 5
19 | – | – | CC(=O)OC[C@@H](Cc1ccccc1)NC(=O)[C@H](Cc1ccc(OC(C)(C)C)cc1)NC(=O)OCC1c2ccccc2-c2ccccc21 | 31.9 | 22.3
20 | – | – | CC(=O)OC[C@@H](Cc1ccccc1)NC(=O)[C@H](Cc1cn(C(c2ccccc2)(c2ccccc2)c2ccccc2)cn1)NC(=O)OCC1c2ccccc2-c2ccccc21 | -2.9 | 6.6
21 | < 4.70 | < 4.70 | CC(=O)OC[C@@H](Cc1ccccc1)NC(=O)[C@@H](N)Cc1ccccc1 | – | –
22 | – | – | CC(=O)OC[C@@H](Cc1ccccc1)NC(=O)[C@H](Cc1ccccc1)NC(=O)OC(C)(C)C | 11 | 4.7
23 | 5.26 | 5.25 | CC(C)(C)Oc1ccc(C[C@H](NC(=O)OCC2c3ccccc3-c3ccccc32)C(=O)O)cc1 | – | –
24 | < 4.70 | < 4.70 | CC(=O)OC[C@H](Cc1ccccc1)NC(=O)[C@@H](N)Cc1ccccc1 | – | –
25 | – | – | CC(C)[C@H](NC(=O)OCC1c2ccccc2-c2ccccc21)C(=O)O | 14.5 | 29.4
26 | 4.89 | – | CC[C@H](C)[C@H](NC(=O)OCC1c2ccccc2-c2ccccc21)C(=O)O | 39.8 | –
27 | 5.62 | 5.54 | O=C(N[C@@H](Cc1ccc(O)cc1)C(=O)O)OCC1c2ccccc2-c2ccccc21 | – | –
28 | – | – | CC[C@H](C)[C@H](NC(=O)OCC1c2ccccc2-c2ccccc21)C(=O)N[C@H](COC(C)=O)Cc1ccccc1 | 25.8 | 2.2
29 | – | – | CC(=O)OC[C@H](Cc1ccccc1)NC(=O)[C@H](Cc1ccccc1)NC(=O)OC(C)(C)C | 18.9 | 42.1
30 | – | 5.43 | CC(=O)OC[C@@H](Cc1ccccc1)NC(=O)[C@@H](N)Cc1ccc(O)cc1 | – | 8

Row | Compound | pIC50 [1] | pIC50 [3] | inhibition at 10 µg/mL [2] [%] | inhibition at 10 µg/mL [4] [%]
31 | c1ccc2c(c1)[I+]c1ccccc1-2 [DIPHENYLENEIODONIUM] | 6.15 | – | – | –
